Assay results taken from ChEMBL document CHEMBL3244032, “Synthesis and antiviral acticity of some phosphates of the broad-spectrum antiviral nucleoside, 1-beta-D-ribofuranosyl-1,2,4-triazole-3-carboxamide (ribavirin)” (J Med Chem, 1978).
Active and inactive are the calls of the source. The calls are words filed in the database; no cut-off is given here.

Legend:
Vaccinia virus = assay: Antiviral activity against Vaccinia virus infected in human KB cells assessed as inhibition of virus-induced cytopathic effect at 1 to 1000 ug/ml after 72 hrs; type: functional, organism-based; conditions: Orthopoxvirus vaccinia
Human alphaherpesvirus 1 = assay: Antiviral activity against HSV1 infected in human KB cells assessed as inhibition of virus-induced cytopathic effect at 1 to 1000 ug/ml after 72 hrs; type: functional, organism-based
In short: (§1)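 KB cell monolayers (24 h old) infected with 320 cell culture 50% infectious doses/mL of virus; compound added 15 min after infection at 1000 to 1 μg/mL. Plates incubated 72 h at 37 °C and scored for inhibition of viral CPE. Activity was expressed as a virus rating that accounts for cytotoxicity and CPE in treated versus untreated cells. VR 0.5 or above was taken as definite activity.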

Human respirovirus 3 = assay: Antiviral activity against Parainfluenza virus type 3 infected in human KB cells assessed as inhibition of virus-induced cytopathic effect at 1 to 1000 ug/ml after 72 hrs; type: functional, organism-based; in short: as §1
KB [1] = assay: Antiviral activity against Rhinovirus type 13 infected in human KB cells assessed as inhibition of virus-induced cytopathic effect at 1 to 1000 ug/ml after 72 hrs; type: functional, cell-based; conditions: Human rhinovirus A13; in short: as §1
KB [2] = assay: Antiviral activity against Adenovirus type 3 infected in human KB cells assessed as inhibition of virus-induced cytopathic effect at 1 to 1000 ug/ml after 72 hrs; type: functional, cell-based; conditions: Human adenovirus 3; in short: as §1
Mus musculus [3] = assay: Toxicity in Swiss mouse infected with Influenza A2 virus Japan 305 assessed as survival at 75 mg/kg/day, po bid administered for 9 days started at 4 hrs prior to infection; type: organism-based; design: route oral; conditions: in vivo
Mus musculus [4] = assay: Toxicity in Swiss mouse infected with Influenza B virus Lee assessed as survival at 75 mg/kg/day, ip bid administered for 9 days started at 4 hrs prior to infection; type: organism-based; design: route intraperitoneal; conditions: in vivo
Mus musculus [5] = assay: Toxicity in Swiss mouse infected with Murine hepatitis virus Friend-Braunsteiner assessed as survival at 75 mg/kg/day, ip bid administered for 8 days started at 2 hrs prior to infection; type: organism-based; design: route intraperitoneal; conditions: in vivo
Mus musculus [6] = assay: Toxicity in Swiss mouse infected with Murine hepatitis virus Friend-Braunsteiner assessed as survival at 37.5 mg/kg/day, ip bid administered for 8 days started at 2 hrs prior to infection; type: organism-based; design: route intraperitoneal; conditions: in vivo
Mus musculus [7] = assay: Toxicity in Swiss mouse infected with Murine hepatitis virus Friend-Braunsteiner assessed as survival at 18.8 mg/kg/day, ip bid administered for 8 days started at 2 hrs prior to infection; type: organism-based; design: route intraperitoneal; conditions: in vivo
Influenza A virus [8] = assay: Antiviral activity against Influenza A2 virus Japan 305 infected in Swiss mouse assessed as survival at 75 mg/kg/day, po bid administered for 9 days relative to control; type: functional, organism-based
Influenza B virus [9] = assay: Antiviral activity against Influenza B virus Lee infected in Swiss mouse assessed as survival at 75 mg/kg/day, ip bid administered for 9 days relative to control; type: functional, organism-based
In short: (§2)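 Swiss mice, 14-16 g, given virus intranasally at a dose lethal to 95%. Dosed intraperitoneally twice daily for 9 days, starting 4 h before infection; controls got saline. Survivors counted on day 21 postinfection; survival compared by χ² analysis. Mean survival time is from animals dying on or before day 21 and was compared by t test.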

Murine hepatitis virus [10] = assay: Antiviral activity against Murine hepatitis virus Friend-Braunsteiner infected in Swiss mouse assessed as survival at 18.8 to 75 mg/kg/day, ip bid administered for 8 days relative to control; type: functional, organism-based
In short: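 Swiss mice of 16-18 g were inoculated ip with a 95% lethal dose of virus. Treatment was given ip twice daily for 8 days, starting 2 h before inoculation, at 75, 37.5 or 18.8 mg/kg/day; placebo controls received saline. Survivors were counted on day 21 postinfection and compared by χ² analysis. Mean survival time covered animals dying by day 21 and was compared by t test. Uninfected toxicity controls were included.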

Influenza A virus [11] = assay: Antiviral activity against Influenza A2 virus Japan 305 infected in Swiss mouse assessed as mean survival time at 75 mg/kg/day, po bid administered for 9 days (reference value: 9 days); type: functional
Influenza B virus [12] = assay: Antiviral activity against Influenza B virus Lee infected in Swiss mouse assessed as mean survival time at 75 mg/kg/day, ip bid administered for 9 days (reference value: 11.2 days); type: functional; conditions: route intraperitoneal; in short: as §2
Murine hepatitis virus [13] = assay: Antiviral activity against Murine hepatitis virus Friend-Braunsteiner infected in Swiss mouse assessed as mean survival time at 75 mg/kg/day, ip bid administered for 8 days (reference value: 5.2 days); type: functional; conditions: route intraperitoneal
In short: (§3)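 Swiss mice, 16-18 g, inoculated ip with a 95% lethal dose of virus. Dosed ip twice daily for 8 days, beginning 2 h before inoculation, at 18.8, 37.5 or 75 mg/kg/day; controls got saline. Survivors counted on day 21; survival compared by χ² analysis. Mean survival time is from deaths on or before day 21, compared by t test.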

Murine hepatitis virus [14] = assay: Antiviral activity against Murine hepatitis virus Friend-Braunsteiner infected in Swiss mouse assessed as mean survival time at 37.5 mg/kg/day, ip bid administered for 8 days (reference value: 5.2 days); type: functional; conditions: route intraperitoneal; in short: as §3
Murine hepatitis virus [15] = assay: Antiviral activity against Murine hepatitis virus Friend-Braunsteiner infected in Swiss mouse assessed as mean survival time at 18.8 mg/kg/day, ip bid administered for 8 days (reference value: 5.2 days); type: functional; conditions: route intraperitoneal; in short: as §3
[16] = Toxicity in Swiss mouse; type: organism-based; conditions: in vivo
Murine hepatitis virus [17] = assay: Antiviral activity against Murine hepatitis virus Friend-Braunsteiner infected in ip dosed Swiss mouse assessed as most effective dose administered bid for 8 days; type: functional; in short: as §3

Row | SMILES | Activity (Vaccinia virus) | Activity (Human alphaherpesvirus 1) | Activity (Human respirovirus 3) | Activity (KB [1]) | Activity (KB [2]) | Activity (Mus musculus [3]) | Activity (Mus musculus [4]) | Activity (Mus musculus [5]) | Activity (Mus musculus [6]) | Activity (Mus musculus [7]) | Activity (Influenza A virus [8]) | Activity (Influenza B virus [9]) | Activity (Murine hepatitis virus [10]) | MSD (Influenza A virus [11]) [days] | MSD (Influenza B virus [12]) [days] | MSD (Murine hepatitis virus [13]) [days] | MSD (Murine hepatitis virus [14]) [days] | MSD (Murine hepatitis virus [15]) [days] | MTD [16] [mg/kg/day] | Activity (Murine hepatitis virus [17]) [mg/kg/day]
1 | NC(=O)c1ncn([C@@H]2O[C@H](COP(=O)(O)OP(=O)(O)O)[C@@H](O)[C@H]2O)n1 | Active | Active | Active | Active | inactive |  |  |  |  |  |  |  |  |  |  |  |  |  |  | 
2 | NC(=O)c1ncn([C@@H]2O[C@H](CO)[C@H]3OP(=O)(O)O[C@H]32)n1 | Active | Active | Active | Active | inactive |  |  |  |  |  |  |  |  |  |  |  |  |  |  | 
3 | NC(=O)c1ncn([C@@H]2O[C@H](COP(=O)([O-])[O-])[C@@H](O)[C@H]2O)n1.[Li+].[Li+] | Active | Active | Active | Active | inactive | Non-toxic | Non-toxic | Non-toxic | Non-toxic | Non-toxic | Active | Active | Active | 7.6 | 13.3 | 6.1 | 6 | 5.3 | 150 | 37.5
4 | NC(=O)c1ncn([C@@H]2O[C@H](CO)[C@@H](O)[C@H]2O)n1 | Active | Active | Active | Active | Active |  |  |  |  |  |  |  |  |  |  |  |  |  |  | 
5 | NC(=O)c1ncn([C@@H]2O[C@@H]3COP(=O)(O)O[C@H]3[C@H]2O)n1 | Active | Active | Active | Active | inactive |  |  |  |  |  |  |  |  |  |  |  |  |  |  | 
6 | NC(=O)c1ncn([C@@H]2O[C@H](COP(=O)(O)OP(=O)(O)OP(=O)(O)O)[C@@H](O)[C@H]2O)n1 | Active | Active | Active | Active | inactive |  |  |  |  |  |  |  |  |  |  |  |  |  |  | 
